Experimental data from different studies.
Protocols differ between the studies behind these lines.
ALK: ALK tyrosine kinase receptor (ALK, Homo sapiens, UniProt Q9UM73)
ALK L1196M: ALK tyrosine kinase receptor (ALK, Homo sapiens, UniProt Q9UM73, L1196M)
ALK C1156Y: ALK tyrosine kinase receptor (ALK, Homo sapiens, UniProt Q9UM73, C1156Y)

The remaining signal of CCN(CC)CCNC(=O)c1c(C)[nH]c(/C=C2\C(=O)Nc3ccc(F)cc32)c1C is reported as 16.6% (ALK; cell-free assay; 0.5 µM).
Cc1[nH]c(/C=C2\C(=O)Nc3ccc(F)cc32)c(C)c1C(=O)N[C@H]1CCN(C(=O)N(C)C)C1 has a remaining activity of 73% (ALK; enzyme activity; inhibitor; 1 µM).
With COc1ccc2c(c1)O[C@@H](c1ccc(OC)c(OC)c1)C[C@H]2NC(=O)C1(c2ccc3c(c2)OC(F)(F)O3)CC1 the remaining binding was 100% (ALK; cell-free assay; competition with immobilised ligand; 1 µM).
Cc1ccc(C(=O)Nc2ccc(CN3CCN(C)CC3)c(C(F)(F)F)c2)cc1C#Cc1cnc2cccnn12 gave a remaining signal of 81% (ALK; cell-free assay; 23.5 nM).
The remaining binding of O=C(NCc1ncc(C(F)(F)F)cc1Cl)c1ccc2c(c1)C1(CCS(=O)(=O)CC1)[C@H](C1CC1)N2S(=O)(=O)c1ccc(F)cc1 is reported as 98% (ALK; cell-free assay; competition with immobilised ligand; 1 µM).
With Cc1ccc(Nc2nccc(N(C)c3ccc4c(C)n(C)nc4c3)n2)cc1S(N)(=O)=O the inhibition was 79% (ALK; enzyme activity; inhibitor; 10 µM).
The remaining binding of CN(CCCC(F)(F)F)c1nccc(-c2cnn3ncccc23)n1 is reported as 100% (ALK L1196M; binding; 1 µM).
The remaining binding of CNCc1ccccc1-c1csc([C@H](C)Nc2nc(C)nc3cc(OC)c(OC)cc23)c1 is reported as 100% (ALK C1156Y; cell-free assay; competition with immobilised ligand; 1 µM).
The remaining binding of CN(C)c1ncc(F)c(-c2cnn3ncccc23)n1 is reported as 59% (ALK L1196M; binding; 1 µM).
CC/C(=N\NC(=O)NCc1cccc(O)c1)c1ccc(O)c(C)c1O has an inhibition of -0.9% (ALK tyrosine kinase receptor (ALK, Homo sapiens, UniProt Q9UM73, F1174L); enzyme activity; inhibitor; 0.1 µM).
CN([C@@H]1CCc2c(CC(=O)O)c3ccccc3n2C1)S(=O)(=O)c1ccc(F)cc1 gave a remaining binding of 78% (ALK; cell-free assay; competition with immobilised ligand; 1 µM).
N[C@@H]1CCN(c2nccc(-c3cnn4ncccc34)n2)C1 has a remaining binding of 65% (ALK C1156Y; binding; 1 µM).
For N#CCCc1ccc2c(c1)-c1[nH]c3ccc([N+](=O)[O-])cc3c1CC(=O)N2, the remaining signal was 78.8% (ALK; cell-free assay; 0.5 µM).
For CN(C)c1ncnc(-c2ccc3nc(Nc4cc(CN5CCN(C(=O)CC(F)(F)F)CC5)ccn4)[nH]c3c2)c1Cl, the remaining binding was 79% (ALK L1196M; cell-free assay; competition with immobilised ligand; 1 µM).
F[C@@H]1CCN(c2nccc(-c3cnn4ncccc34)n2)C1 gave a remaining binding of 100% (ALK L1196M; binding; 1 µM).
The remaining binding of CCc1ccccc1C(=O)Nc1n[nH]c2c(C)c(F)c(C3C(C#N)=C(C)N(C)C(C)=C3C#N)cc12 is reported as 100% (ALK C1156Y; cell-free assay; competition with immobilised ligand; 1 µM).
O=C(Nc1cnn(-c2csc(C(=O)NC3COC3)c2)c1)Nc1ccccc1Cl has a remaining activity of 101% (ALK; enzyme activity; inhibitor; 5 µM).
With C=CC(=O)Nc1cc(Nc2nccc(Nc3cc(Cl)c(F)cc3C(C)(C)O)n2)c(OC)cc1N1CC[C@@H](N(C)C)C1 the inhibition was 86% (ALK; enzyme activity; inhibitor; 1 µM).
